SMILES strings stand for the structures. Active and inactive are the calls of the source. The rule behind the calls is not given here.

The test system of data set [1] is Toxoplasma gondii. Put plainly: Antiparasitic activity against trachyzoites of Toxoplasma gondii type 2 expressing Pru-LUC infected in Balb/c mouse assessed as host survival at 5 mg/kg, ip administered for 10 days measured on day 30. The note with it: type II.
For data set [2], the system named is Toxoplasma gondii RH. Put plainly: Selectivity ratio of IC50 for Toxoplasma gondii RH CDPK1 G128S mutant to Toxoplasma gondii RH full length CDPK1.
The subject of data set [3] is Toxoplasma gondii. The data set can be described thus: Ratio of growth inhibition of Toxoplasma gondii harboring wild type CDPK1 to growth inhibition of Toxoplasma gondii harboring CDPK1 G128M mutant. The data set is classed as functional.
The nature of data set [4]: Inhibition of Toxoplasma gondii RH full length CDPK1 expressed in Escherichia coli BL21(DE3) using syntide-2 peptide as substrate after 20 mins by ELISA. Type of data set: cell-free. The gist of the method: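 His-tagged recombinant CDPK1 purified by nickel affinity. Syntide-2-coated plates blocked with 3% BSA. Reaction run 20 min at 30°C in HEPES pH 7.5 with 10 mM MgCl₂, 2.5 mM CaCl₂, 0.1 mM EGTA and 1 mM DTT. Each enzyme used at its half-maximal-activity concentration with ATP at its own Km. Phosphopeptide detected by mAb MS-6E6/HRP-TMB at A450. Triplicates; IC50 from variable-slope sigmoidal fit.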
On the technique in general: An ELISA detects its analyte on a solid surface through an enzyme-linked reagent.

The subject of data set [5] is Toxoplasma gondii. Put plainly: Antiparasitic activity against wild type tachyzoites of Toxoplasma gondii RH type 1 infected in HFF cells incubated for 20 mins prior to inoculation followed by compound washout at 4 hrs measured after 72 hrs by beta-galactoside reporter assay. Type of data set: functional, organism-based. The note with it: RH type 1, HFF. The gist of the method:
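Type I RH 2F clone (β-gal) in confluent HFF, DMEM with 10% FBS. Compounds diluted from 10 mM DMSO stock into medium with 1% DMSO (also no-compound control). Parasites preincubated 20 min at room temperature with compound, 5×10^2/well added, spun ~300 g 5 min. Washed with warm PBS at 4 h, grown to 72 h. Triton X-100 lysis, chlorophenol red-β-D-galactopyranoside, A570. Triplicates; EC50 from variable-slope sigmoidal fit.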
For orientation: In a reporter assay the amount or activity of a reporter protein is the signal.

Data set [6] concerns Toxoplasma gondii. The data set can be described thus: Antiparasitic activity against tachyzoites of Toxoplasma gondii RH type 1 infected in HFF cells incubated for 4 hrs followed by compound washout measured after 72 hrs by beta-galactoside reporter assay. Type of data set: functional, organism-based. The note with it: RH type 1, HFF. An outline of the steps: (§1)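 RH type I 2F clone expressing β-gal; compounds from 10 mM DMSO stocks diluted in medium with 1% DMSO. Parasites preincubated with compound 20 min at room temperature, then 5×10^2/well added to confluent HFF in DMEM/10% FBS and centrifuged. Washed with warm PBS after 4 or 24 h, grown to 72 h. Lysed in 1% Triton X-100; 1 mM chlorophenol red-β-D-galactopyranoside, A570.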

The subject of data set [7] is Toxoplasma gondii RH. Put plainly: Selectivity ratio of IC50 for Toxoplasma gondii RH CDPK1 G128A mutant to Toxoplasma gondii RH full length CDPK1.
Data set [8] deals with Toxoplasma gondii. The data set can be described thus: Antiparasitic activity against Toxoplasma gondii type 2 expressing Pru-LUC infected in Balb/c mouse assessed reduction in number of tissue cysts in brain at 5 mg/kg, […] for 10 days measured after 30 days by fluorescently labeled lectin staining based microscopic analysis relative to control. The note with it: type II. Type of data set: functional, organism-based. Details: dose 5 mg/kg.

Data set [9] has as its system Toxoplasma gondii. The data set can be described thus: Antiparasitic activity against Toxoplasma gondii harboring wild type CDPK1 infected in HFF cells incubated for 20 mins prior to infection followed by compound washout at 1 hr measured after 72 hrs by crystal violet staining method. The data set is classed as functional, organism-based. The gist of the method: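 CDPK1-cKO parasites complemented with wild-type CDPK1, grown 72 h with 1 μg/ml ATc and kept in ATc throughout. Parasites pre-incubated 20 min at 37°C in DMEM/10% FBS with compound or 1% DMSO vehicle. 10⁵ per well added to confluent HFF, spun 300g for 2 min, infected 1 h at 37°C, then rinsed 5× with warm PBS. Grown 72 h with ATc; lysis read by crystal violet A570, as % of DMSO control.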

Data set [10] deals with Toxoplasma gondii. The data set can be described thus: Antiparasitic activity against tachyzoites of Toxoplasma gondii RH type 1 infected in HFF cells incubated for 24 hrs followed by compound washout measured after 72 hrs by beta-galactoside reporter assay. Type of data set: functional, organism-based. An outline of the steps:
as §1

For data set [11], the system named is Liver microsomes. The data set can be described thus: Half life in rat liver microsomes by LC-MS analysis. The data set is classed as ADME, Microsome. A general note: Liver microsomes are vesicles of endoplasmic reticulum, rich in cytochrome P450 enzymes.
In data set [12] the test system is Liver microsomes. The data set can be described thus: Intrinsic clearance in rat liver microsomes assessed per mg of protein after 10 to 60 mins by LC-MS analysis in presence of NADPH. Type of data set: ADME, Microsome.

With `Cc1cccc(Cc2nn(C(C)(C)C)c3ncnc(N)c23)c1`, the result with Toxoplasma gondii [1], in the data set with Toxoplasma gondii [8] and in the data set on Toxoplasma gondii [9] was Active. Moreover, the Ratio IC50 with Toxoplasma gondii RH [2] was 5.6; in the data set on Toxoplasma gondii RH [7], 3. In the data set with Toxoplasma gondii [3], the Ratio stood at 100. For the same compound, the IC50 in data set [4] amounted to 3.99 nM. Moreover, the EC50 was 110 nM in the data set on Toxoplasma gondii [5] and 100 nM with Toxoplasma gondii [6].

As for `CCc1nc(N)nc(N)c1-c1ccc(Cl)cc1`, the outcome in the data set with Toxoplasma gondii [10] was Active.

`CC(C)(C)n1nc(-c2cccc(OCc3c(Cl)cccc3Cl)c2)c2c(N)ncnc21`: inhibition in data set [4] was half-maximal at 2470 nM (IC50). It took 4530 nM to reach a half-maximal effect in the data set on Toxoplasma gondii [5] (EC50).

In the case of `CC(C)(C)n1nc(Cc2cccc(I)c2)c2c(N)ncnc21`, the IC50 in data set [4] worked out at 12.9 nM. The same compound gave an EC50 with Toxoplasma gondii [5] of 1120 nM.

In data set [4], `CC(C)(C)n1nc(-c2cccc(Oc3ccccc3)c2)c2c(N)ncnc21` came in with an IC50 of 26.6 nM. Besides, in the data set with Toxoplasma gondii [5], the EC50 stood at 1320 nM.

On to `CC(C)(C)n1nc(Cc2cccc(Cl)c2F)c2c(N)ncnc21`, for which, in data set [4], the half-maximal inhibitory concentration (IC50) came out at 7.37 nM. Besides, in the data set with Toxoplasma gondii [5], it took 360 nM to reach a half-maximal effect (EC50). Also, the t1/2 in the data set on Liver microsomes [11] was found to be 2.5 min. For the same compound, the CLint in the data set on Liver microsomes [12] was > 350 µL/min/mg.

The compound `CC(C)n1nc(Cc2cc(Cl)ccc2F)c2c(N)ncnc21` displayed an IC50 in data set [4] of 92.4 nM. This compound also had an EC50 in the data set on Toxoplasma gondii [5] of 6730 nM.

Regarding `CC(C)(C)c1ccc(-c2nn(C(C)(C)C)c3ncnc(N)c23)cc1`, the IC50 in data set [4] turned out to be 1310 nM. This compound came in with an EC50 with Toxoplasma gondii [5] of 3770 nM.

`CC(C)(C)n1nc(Cc2ccc(F)c(Cl)c2)c2c(N)ncnc21` displayed an IC50 in data set [4] of 8.47 nM. The response with Toxoplasma gondii [5] was half-maximal at 410 nM (EC50). The t1/2 in the data set with Liver microsomes [11] stood at 4 min. The CLint in the data set with Liver microsomes [12] is > 350 µL/min/mg.

Turning to `CC(C)(C)n1nc(Cc2cc(F)cc(F)c2)c2c(N)ncnc21`, the outcome with Toxoplasma gondii [1] and in the data set with Toxoplasma gondii [8] was Active. Further, in the data set with Toxoplasma gondii [5], the concentration for a half-maximal effect (EC50) was determined as 610 nM.

In turn, `CC(C)(C)n1nc(Cc2cccc(Cl)c2Cl)c2c(N)ncnc21` gave an IC50 in data set [4] of 3.38 nM. The compound further gave an EC50 in the data set with Toxoplasma gondii [5] of 380 nM.

On to `CC(C)(C)n1nc(-c2cccc3ccccc23)c2c(N)ncnc21`, for which the response with Toxoplasma gondii [5] was half-maximal at 700 nM (EC50).

`CC(C)(C)n1nc(Cc2cc(F)cc(Cl)c2)c2c(N)ncnc21` had an IC50 in [4] of 13.2 nM. Besides, the EC50 in the data set on Toxoplasma gondii [5] worked out at 430 nM.

The compound `CC(C)(C)n1nc(-c2cccc(OCc3ccccc3)c2)c2c(N)ncnc21` came in with an IC50 in [4] of 374 nM. The EC50 in the data set on Toxoplasma gondii [5] was 11600 nM.

For `CC(C)(C)n1nc(Cc2cccc(Br)c2)c2c(N)ncnc21`, the IC50 in data set [4] stood at 9.64 nM. In addition, in the data set with Toxoplasma gondii [5], it took 380 nM to reach a half-maximal effect (EC50). This compound also yielded a t1/2 in the data set with Liver microsomes [11] of 3 min. Besides, the CLint in the data set with Liver microsomes [12] was > 350 µL/min/mg.

As for `CC(C)(C)n1nc(Cc2cccc(Cl)c2)c2c(N)ncnc21`, the result with Toxoplasma gondii [1], in the data set on Toxoplasma gondii [8] and with Toxoplasma gondii [9] was Active. For the same compound, it took 30 nM to reach a half-maximal effect with Toxoplasma gondii [5] (EC50).

In data set [4], `CC(C)(C)n1nc(-c2ccc3c(c2)OCO3)c2c(N)ncnc21` displayed an IC50 of 13.8 nM. The EC50 in the data set with Toxoplasma gondii [5] amounted to 620 nM.

In turn, `CC(C)n1nc(Cc2cc(F)cc(F)c2)c2c(N)ncnc21` had an IC50 in [4] of 50.9 nM. In addition, the 50% effective concentration (EC50) in the data set on Toxoplasma gondii [5] stood at 2070 nM.

On to `CC(C)n1nc(Cc2ccc(F)c(Cl)c2)c2c(N)ncnc21`, for which the IC50 in [4] was found to be 13.1 nM. Besides, the EC50 in the data set with Toxoplasma gondii [5] came out at 560 nM.

The compound `CC(C)(C)n1nc(Cc2cccc3ccccc23)c2c(N)ncnc21` returned a half-maximal effective concentration (EC50) with Toxoplasma gondii [5] of 1310 nM.

In turn, `CC(C)n1nc(C(O)c2cccc(Cl)c2Cl)c2c(N)ncnc21` (stereo not drawn) gave an IC50 in [4] of 200 nM. Also, the EC50 in the data set on Toxoplasma gondii [5] was 9460 nM. For the same compound, in the data set with Liver microsomes [11], the t1/2 amounted to 20.2 min. Moreover, in the data set on Liver microsomes [12], the CLint was found to be 68 µL/min/mg.

With `CC(C)n1nc(Cc2cc(F)cc(Cl)c2)c2c(N)ncnc21`, the Ratio in the data set with Toxoplasma gondii [3] is recorded as 100. This compound also came in with an IC50 in data set [4] of 4.59 nM. Further, a half-maximal effect in the data set on Toxoplasma gondii [5] (EC50) was put at 180 nM. For the same compound, the t1/2 in the data set with Liver microsomes [11] is listed as 2.4 min. Also, the result in the data set on Toxoplasma gondii [9] was Active. Also, the CLint with Liver microsomes [12] is > 350 µL/min/mg.

As to `CC(C)n1nc(C(F)c2cccc(Cl)c2Cl)c2c(N)ncnc21` (stereo not drawn), in data set [4], the IC50 came out at 13.6 nM. The compound also gave an EC50 with Toxoplasma gondii [5] of 2630 nM. The compound further showed a t1/2 in the data set on Liver microsomes [11] of 12.9 min. The CLint in the data set on Liver microsomes [12] was found to be 107 µL/min/mg.

As for `CC(C)(C)n1nc(Cc2cc(Cl)ccc2F)c2c(N)ncnc21`, half-maximal inhibition in [4] (IC50) was put at 12.5 nM. The compound further had an EC50 in the data set with Toxoplasma gondii [5] of 920 nM. In addition, in the data set on Liver microsomes [11], the t1/2 amounted to 5.5 min. In addition, the CLint in the data set on Liver microsomes [12] was 250 µL/min/mg.

In turn, `CC(C)n1nc(Cc2cccc(Cl)c2F)c2c(N)ncnc21` showed a 50% inhibitory concentration (IC50) in data set [4] of 1.43 nM. For the same compound, the EC50 in the data set with Toxoplasma gondii [5] is 1400 nM.

`CC(C)n1nc(Cc2cccc(Cl)c2Cl)c2c(N)ncnc21`: the outcome in the data set on Toxoplasma gondii [1], with Toxoplasma gondii [8] and in the data set on Toxoplasma gondii [9] was Active. Further, the Ratio in the data set with Toxoplasma gondii [3] was determined as 100. Half-maximal inhibition in data set [4] (IC50) was put at 2.38 nM. The compound also displayed an EC50 in the data set with Toxoplasma gondii [5] of 250 nM. This compound also had a t1/2 in the data set on Liver microsomes [11] of 7 min. In the data set with Liver microsomes [12], the CLint was 190 µL/min/mg.

In [4], `CC(C)(C)n1nc(Cc2ccc3ccccc3c2)c2c(N)ncnc21` registered an IC50 of 35.4 nM. In the data set with Toxoplasma gondii [5], this compound returned an EC50 of 1940 nM.

Usually IC50 stands for the point on the concentration scale where inhibition reaches its midpoint. Lower therefore signals greater potency. The EC50 is the concentration at which the effect is half-maximal. A low value points to higher potency in that assay.

Values taken from ChEMBL document CHEMBL2321856, “Optimizing small molecule inhibitors of calcium-dependent protein kinase 1 to prevent infection by Toxoplasma gondii” (J Med Chem, 2013).
